In ChEMBL document CHEMBL1138779, “Antitumor agents. 234. Design, synthesis, and biological evaluation of novel 4beta-[(4' '-benzamido)-amino]-4'-o-demethyl-epipodophyllotoxin derivatives” (2004):
≈ marks a conversion by molar mass, not a printed value. Where “and” joins values, the source holds several entries; their conditions need not be identical. Identical values can stand only once.

Legend:
[1] = tested on: KB; test: Dose required for reduction in human nasopharyngeal KB-7d cancer cells after 3 days incubation; format: functional; details: 72 h, read-out: ED50 (the source's name)
Outline: (§1)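 Cells grown at 37 °C, humidified 5% CO2, in RPMI-1640 with 25 mM HEPES, […], 10% (v/v) FBS and 100 µg/mL kanamycin. Drug exposure for 3 days. ED50 (concentration giving 50% reduction in cell number) interpolated from dose–response data. Triplicate tests, variation no more than 5%; independent ED50 determinations varied no more than 30%.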

[2] = tested on: KB; test: Dose required to cause reduction in human nasopharyngeal KB cancer cells after 3 days incubation; format: functional; details: 72 h, read-out: ED50 (the source's name); outline: as §1
[3] = biological target: DNA topoisomerase II (Homo sapiens) (UniProt P11388+Q02880); test: Percentage of protein-linked DNA breaks in KB cells by [3H]thymidine incorporation; format: functional, cell-based; set-up: concentration or dose not given beside the values
Outline: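 KB cells labelled overnight with 0.5 µCi/mL [methyl-3H]thymidine ([…]), chased 2 h, then treated in duplicate with compound at 10 µg/mL for 1 h. Protein-associated DNA breaks measured as potassium–SDS precipitable radioactivity. Values expressed relative to VP-16 control set at 100%.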

[4] = tested on: KB; test: Ratio of ED50 for KB-7d cells to that of KB cells; format: functional, Homo sapiens
Outline: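 Relative resistance (fold) taken as ED50 against KB-7d divided by ED50 against KB. Both values come from 3-day drug exposure, with ED50 interpolated from dose–response data as the concentration reducing cell number by 50%.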

[5] = tested on: HCT-8; test: Dose required for reduction in human ileocecal HCT-8 cancer cells after 3 day incubation; format: functional; details: HCT-8, 72 h, read-out: ED50 (the source's name); outline: as §1
[6] = tested on: MCF7; test: Dose required for reduction in human breast MCF-7 cancer cells after 3 day incubation; format: functional; details: MCF7, 72 h, read-out: ED50 (the source's name); outline: as §1
[7] = tested on: KB; test: Dose required for reduction in camptothecin resistant human nasopharyngeal KB cancer cells after 3 days incubation; format: functional; details: 72 h, read-out: ED50 (the source's name); outline: as §1
[8] = tested on: 1A9; test: Dose required to cause reduction in human ovarian 1A9 cancer cells after 3 days incubation; format: functional; details: 1A9, 72 h, read-out: ED50 (the source's name); outline: as §1
[9] = tested on: 1A9/ptx-10; test: Dose required for reduction in paclitaxel resistant human ovarian 1A9-PTX10 cancer cells after 3 days incubation; format: functional; details: 1A9/ptx-10, 72 h, read-out: ED50 (the source's name); outline: as §1
[10] = tested on: CAKI-1; test: Dose required for reduction in human renal CAKI-1 cancer cells after 3 days incubation; format: functional; details: CAKI-1, 72 h, read-out: ED50 (the source's name); outline: as §1
[11] = tested on: KB; test: Dose required for reduction in vincristine resistant human nasopharyngeal KB-VIN cancer cells after 3 days incubation; format: functional; details: 72 h, read-out: ED50 (the source's name); outline: as §1
[12] = tested on: U-87 MG; test: Dose required for reduction in human glioblastoma U-87-MG cancer cells after 3 days incubation; format: functional, U-87MG ATCC; details: 72 h, read-out: ED50 (the source's name); outline: as §1
[13] = tested on: PC-3; test: Dose required for reduction in human prostate PC-3 cancer cells after 3 days incubation; format: functional; details: PC-3, 72 h, read-out: ED50 (the source's name); outline: as §1
[14] = tested on: KB; test: Dose required for reduction in etoposide resistant human nasopharyngeal KB-7d cancer cells after 3 days incubation; format: functional; details: 72 h, read-out: ED50 (the source's name); outline: as §1
[15] = tested on: A549; test: Dose required for reduction in human lung A549 cancer cells after 3 days incubation; format: functional; details: A549, 72 h, read-out: ED50 (the source's name); outline: as §1

COc1cc([C@@H]2c3cc4c(cc3[C@@H](Nc3ccc(C(=O)N[C@@H](Cc5c[nH]c6ccccc56)C(=O)O)cc3)[C@H]3COC(=O)[C@H]23)OCO4)cc(OC)c1O
EC50 [1]: 8 µg/mL (≈ 11.3 µM) | EC50 [2]: 4 µg/mL (≈ 5.67 µM) | Activity [3]: 7% | Relative resistance [4]: 2

COc1cc([C@@H]2c3cc4c(cc3[C@@H](Nc3ccc(C(=O)N[C@H](C)C(=O)OCc5ccccc5)cc3)[C@H]3COC(=O)[C@H]23)OCO4)cc(OC)c1O
EC50 [1]: 0.25 µg/mL (≈ 0.367 µM) | EC50 [2]: 0.1 µg/mL and 1 µM | Activity [3]: 133% | EC50 [5]: 2.2 µM | EC50 [6]: 2.7 µM | EC50 [7]: 1.9 µM | EC50 [8]: 0.057 µM | EC50 [9]: 1.2 µM | EC50 [10]: > 100 µM | Relative resistance [4]: 2.5 | EC50 [11]: 3.7 µM | EC50 [12]: 39.9 µM | EC50 [13]: > 100 µM | EC50 [14]: 0.67 µM | EC50 [15]: 0.47 µM

COC(=O)[C@@H](Cc1c[nH]c2ccccc12)NC(=O)c1ccc(N[C@@H]2c3cc4c(cc3[C@@H](c3cc(OC)c(O)c(OC)c3)[C@H]3C(=O)OC[C@@H]32)OCO4)cc1
EC50 [1]: 0.4 µg/mL (≈ 0.556 µM) | EC50 [2]: 0.06 µg/mL and 440 nM | Activity [3]: 121% | EC50 [5]: 3.4 µM | EC50 [6]: 3.6 µM | EC50 [7]: 0.28 µM | EC50 [8]: 0.02 µM | EC50 [9]: 0.35 µM | EC50 [10]: > 100 µM | Relative resistance [4]: 6.2 | EC50 [11]: 54.9 µM | EC50 [12]: 94.3 µM | EC50 [13]: > 100 µM | EC50 [14]: 3.5 µM | EC50 [15]: 0.63 µM

COC(=O)[C@H](CCSC)NC(=O)c1ccc(N[C@@H]2c3cc4c(cc3[C@@H](c3cc(OC)c(O)c(OC)c3)[C@H]3C(=O)OC[C@@H]32)OCO4)cc1
EC50 [1]: 2.4 µg/mL (≈ 3.61 µM) | EC50 [2]: 0.8 µg/mL and 1.9 µM | Activity [3]: 295% | EC50 [5]: 11.4 µM | EC50 [6]: 9.3 µM | EC50 [7]: 3.3 µM | EC50 [8]: 0.12 µM | EC50 [9]: 2.1 µM | EC50 [10]: > 100 µM | Relative resistance [4]: 3 | EC50 [11]: 65.3 µM | EC50 [12]: 45.2 µM | EC50 [13]: 82.7 µM | EC50 [14]: 5.6 µM | EC50 [15]: 2 µM

COC(=O)[C@H](Cc1c[nH]c2ccccc12)NC(=O)c1ccc(N[C@@H]2c3cc4c(cc3[C@@H](c3cc(OC)c(O)c(OC)c3)[C@H]3C(=O)OC[C@@H]32)OCO4)cc1
EC50 [1]: 2.5 µg/mL (≈ 3.47 µM) | EC50 [2]: 0.5 µg/mL (≈ 0.695 µM) | Activity [3]: 58% | Relative resistance [4]: 5

COC(=O)[C@H](Cc1ccc(O)c(O)c1)NC(=O)c1ccc(N[C@@H]2c3cc4c(cc3[C@@H](c3cc(OC)c(O)c(OC)c3)[C@H]3C(=O)OC[C@@H]32)OCO4)cc1
EC50 [1]: 5.5 µg/mL (≈ 7.72 µM) | EC50 [2]: 1 µg/mL (≈ 1.4 µM) | Activity [3]: 33% | Relative resistance [4]: 5.5

COc1cc([C@@H]2c3cc4c(cc3[C@@H](Nc3ccc(C(=O)NCC(=O)OCc5ccccc5)cc3)[C@H]3COC(=O)[C@H]23)OCO4)cc(OC)c1O
EC50 [1]: 0.3 µg/mL (≈ 0.45 µM) | EC50 [2]: 0.5 µg/mL and 860 nM | Activity [3]: 178% | EC50 [5]: 3.5 µM | EC50 [6]: 2.3 µM | EC50 [7]: 1.3 µM | EC50 [8]: 0.12 µM | EC50 [9]: 0.78 µM | EC50 [10]: > 100 µM | Relative resistance [4]: 0.6 | EC50 [11]: 38.9 µM | EC50 [12]: 16.9 µM | EC50 [13]: > 100 µM | EC50 [14]: 2.6 µM | EC50 [15]: 0.61 µM

COC(=O)[C@H](Cc1c[nH]cn1)NC(=O)c1ccc(N[C@@H]2c3cc4c(cc3[C@@H](c3cc(OC)c(O)c(OC)c3)[C@H]3C(=O)OC[C@@H]32)OCO4)cc1
EC50 [1]: 2.2 µg/mL (≈ 3.28 µM) | EC50 [2]: 0.23 µg/mL and 7.6 µM | Activity [3]: 122% | EC50 [5]: 66 µM | EC50 [6]: 29.8 µM | EC50 [7]: 17.6 µM | EC50 [8]: 0.69 µM | EC50 [9]: 4 µM | EC50 [10]: > 100 µM | Relative resistance [4]: 9.6 | EC50 [11]: 11.1 µM | EC50 [12]: > 100 µM | EC50 [13]: > 100 µM | EC50 [14]: 14.7 µM | EC50 [15]: 16.1 µM

COC(=O)[C@H](Cc1ccc(O)cc1)NC(=O)c1ccc(N[C@@H]2c3cc4c(cc3[C@@H](c3cc(OC)c(O)c(OC)c3)[C@H]3C(=O)OC[C@@H]32)OCO4)cc1
EC50 [1]: 5 µg/mL (≈ 7.18 µM) | EC50 [2]: 1.9 µg/mL (≈ 2.73 µM) | Activity [3]: 76% | Relative resistance [4]: 2.6
